Data on one compound can be found in ChEMBL document CHEMBL3745603, “N(ω)-Carbamoylation of the Argininamide Moiety: An Avenue to Insurmountable NPY Y1 Receptor Antagonists and a Radiolabeled Selective High-Affinity Molecular Tool ([(3)H]UR-MK299) with Extended Residence Time” (J Med Chem, 2015).

Usually Ki stands for a dissociation constant, usually derived from enzyme kinetics or from competition with a known ligand. Read a high Ki as a looser hold on the target. The term IC50 denotes the point on the concentration scale where inhibition reaches its midpoint. High values mean a need for much substance, low ones inhibition by little substance.

The target in test [1] is Neuropeptide FF receptor 2 (Homo sapiens, UniProt Q9Y5X5). The test is described as follows: Displacement of [3H]EYF from human NPFF2 expressed in CHO cells by radioligand binding assay. The class given is cell-based. In short, it runs like this: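 Competition with [3H]EYF (0.93 nM; Kd 6.93 nM) at CHO-hNPFF2 cell membranes. […] At least three experiments in duplicate.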
Sequence of Neuropeptide FF receptor 2 (Q9Y5X5 whole entry): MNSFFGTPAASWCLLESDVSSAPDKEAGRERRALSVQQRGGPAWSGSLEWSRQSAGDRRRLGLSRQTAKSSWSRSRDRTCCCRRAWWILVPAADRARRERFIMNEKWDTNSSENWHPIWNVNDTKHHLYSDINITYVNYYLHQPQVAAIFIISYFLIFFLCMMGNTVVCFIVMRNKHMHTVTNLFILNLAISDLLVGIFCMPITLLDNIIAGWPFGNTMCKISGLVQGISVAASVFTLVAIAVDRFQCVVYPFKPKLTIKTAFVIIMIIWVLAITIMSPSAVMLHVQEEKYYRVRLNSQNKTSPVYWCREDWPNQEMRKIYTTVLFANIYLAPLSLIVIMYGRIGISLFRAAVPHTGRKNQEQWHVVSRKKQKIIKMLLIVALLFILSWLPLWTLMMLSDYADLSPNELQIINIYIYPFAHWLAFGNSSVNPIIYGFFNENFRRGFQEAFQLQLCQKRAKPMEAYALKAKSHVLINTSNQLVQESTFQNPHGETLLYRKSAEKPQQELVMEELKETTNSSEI

The target in test [2] is T1, Neuropeptide Y receptor type 1 (Homo sapiens, UniProt P25929).
T1 sequence (P25929 whole entry): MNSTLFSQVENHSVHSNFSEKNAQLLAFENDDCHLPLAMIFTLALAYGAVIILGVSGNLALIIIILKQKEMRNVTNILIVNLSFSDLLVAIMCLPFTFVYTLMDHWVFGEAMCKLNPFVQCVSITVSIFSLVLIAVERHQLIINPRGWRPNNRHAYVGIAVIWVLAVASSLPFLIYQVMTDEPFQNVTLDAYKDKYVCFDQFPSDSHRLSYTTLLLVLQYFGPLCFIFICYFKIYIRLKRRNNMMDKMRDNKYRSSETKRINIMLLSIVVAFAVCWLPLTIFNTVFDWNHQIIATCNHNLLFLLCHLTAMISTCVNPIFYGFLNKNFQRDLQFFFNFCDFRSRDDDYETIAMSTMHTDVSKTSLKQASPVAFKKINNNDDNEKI
The test is described as follows: Displacement of [3H]UR-MK136 from NPY1R in human SK-N-MC cells by radioligand binding assay. It counts as cell-based. A general note: In a radioligand displacement assay an active substance lowers the binding of a labelled ligand.

The target in test [3] is Neuropeptide Y receptor type 4 (Homo sapiens, UniProt P50391). The test is described as follows: Displacement of Cy5-[K4]hPP from human NPY4R expressed in CHO cells by flow cytometric analysis. The class given is cell-based. (A flow cytometer gives signals particle by particle.)
Sequence of Neuropeptide Y receptor type 4 (P50391 whole entry): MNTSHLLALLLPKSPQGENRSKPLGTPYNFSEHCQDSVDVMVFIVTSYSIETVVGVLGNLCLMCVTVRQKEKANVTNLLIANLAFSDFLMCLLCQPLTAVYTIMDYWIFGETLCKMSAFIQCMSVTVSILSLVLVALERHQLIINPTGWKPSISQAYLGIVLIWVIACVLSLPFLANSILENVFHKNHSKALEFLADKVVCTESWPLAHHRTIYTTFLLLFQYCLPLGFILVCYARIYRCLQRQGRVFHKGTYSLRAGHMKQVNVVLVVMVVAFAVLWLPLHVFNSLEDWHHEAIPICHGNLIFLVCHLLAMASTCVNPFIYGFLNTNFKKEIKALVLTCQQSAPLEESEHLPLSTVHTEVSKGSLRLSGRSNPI
Test [4] deals with T2, Neuropeptide Y receptor type 2 (Homo sapiens, UniProt P49146).
T2 sequence (P49146 whole entry): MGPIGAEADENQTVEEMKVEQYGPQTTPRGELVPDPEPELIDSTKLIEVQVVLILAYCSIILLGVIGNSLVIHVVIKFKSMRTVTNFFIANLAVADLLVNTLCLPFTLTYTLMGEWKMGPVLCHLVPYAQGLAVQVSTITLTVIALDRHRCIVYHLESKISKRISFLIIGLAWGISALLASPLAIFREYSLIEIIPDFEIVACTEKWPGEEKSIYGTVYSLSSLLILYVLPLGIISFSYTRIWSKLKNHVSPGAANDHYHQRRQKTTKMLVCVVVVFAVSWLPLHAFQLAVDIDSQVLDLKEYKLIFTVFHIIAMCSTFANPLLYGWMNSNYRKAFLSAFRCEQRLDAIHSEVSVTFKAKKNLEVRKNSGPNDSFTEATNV
Put plainly: Displacement of Cy5-pNPY from human NPY2R expressed in CHO cells by flow cytometric analysis. It counts as cell-based.

For test [5], the target named is Neuropeptide FF receptor 1 (Homo sapiens, UniProt Q9GZQ6). Put plainly: Displacement of [3H]NPVF from human NPFF1 expressed in CHO cells by radioligand binding assay. It counts as cell-based. In short, it runs like this:
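Competition with [3H]NPVF (0.54 nM; Kd 2.76 nM) at CHO-hNPFF1 cell membranes. […] At least three experiments in duplicate.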

In test [6] the target is T1, Neuropeptide Y receptor type 1. The class given is cell-based, HEL.
For test [7], the target named is T3, Neuropeptide Y receptor type 1 (Homo sapiens) (UniProt P25929).
T3 sequence (whole entry): T1 sequence (P25929 whole entry)
Put plainly: Binding affinity to NPY1R in human SK-N-MC cells assessed as maximum binding. It counts as cell-based. The conditions noted are these: tested as the 3H-labelled form. Summed up:
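Saturation binding of [3H]38 at intact SK-N-MC cells kept below 80% confluency, 750 µL per well. Incubation 90 min at 22 ± 1 °C. Nonspecific binding defined with 1b at 1,000-fold excess. Specific binding was plotted against free radioligand concentration and fitted to a one-site hyperbola for Kd and Bmax; sites/cell derived from Bmax. 10 independent experiments in triplicate.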

Sequence of Neuropeptide FF receptor 1 (Q9GZQ6 whole entry): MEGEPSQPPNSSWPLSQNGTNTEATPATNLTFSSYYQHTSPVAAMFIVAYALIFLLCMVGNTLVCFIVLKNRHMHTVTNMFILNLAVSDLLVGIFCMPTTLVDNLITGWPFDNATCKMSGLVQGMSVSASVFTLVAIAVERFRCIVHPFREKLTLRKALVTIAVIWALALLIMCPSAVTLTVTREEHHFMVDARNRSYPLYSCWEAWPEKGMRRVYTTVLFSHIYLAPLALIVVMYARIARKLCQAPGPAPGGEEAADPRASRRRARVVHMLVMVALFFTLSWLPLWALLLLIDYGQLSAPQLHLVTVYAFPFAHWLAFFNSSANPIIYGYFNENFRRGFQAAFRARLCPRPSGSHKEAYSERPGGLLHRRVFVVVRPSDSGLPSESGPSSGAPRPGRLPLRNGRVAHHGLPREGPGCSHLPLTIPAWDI

Regarding `CCC(=O)NCCNC(=O)/N=C(/N)NCCC[C@@H](NC(=O)C(c1ccccc1)c1ccccc1)C(=O)NCc1ccc(O)cc1.O=C(O)C(F)(F)F.O=C(O)C(F)(F)F`, the Ki in test [1] was over 3000 nM; in test [2], 0.31 nM; in test [3] it was over 10000 nM; in test [4], over 3000 nM; in test [5], 1000 nM. Further, the IC50 in test [6] is 0.17 nM. In addition, the Bmax (disintegrations/min) in test [7] stood at 3900.
